Data published in publication PMC7245552 (Cell chemical biology, 2020).

Assays:
K2P2.1 I110E = target: T1, K2P2.1 I110E (Mus musculus, UniProt P97438, I125E); assay: TEVC recordings in Xenopus oocytes, K2P2.1 I110E; type: cell-based, Murine; conditions: K2P2.1 I110E versus K2P2.1 I110D
T1 sequence (P97438 1-411 isoform P97438-2 I110E): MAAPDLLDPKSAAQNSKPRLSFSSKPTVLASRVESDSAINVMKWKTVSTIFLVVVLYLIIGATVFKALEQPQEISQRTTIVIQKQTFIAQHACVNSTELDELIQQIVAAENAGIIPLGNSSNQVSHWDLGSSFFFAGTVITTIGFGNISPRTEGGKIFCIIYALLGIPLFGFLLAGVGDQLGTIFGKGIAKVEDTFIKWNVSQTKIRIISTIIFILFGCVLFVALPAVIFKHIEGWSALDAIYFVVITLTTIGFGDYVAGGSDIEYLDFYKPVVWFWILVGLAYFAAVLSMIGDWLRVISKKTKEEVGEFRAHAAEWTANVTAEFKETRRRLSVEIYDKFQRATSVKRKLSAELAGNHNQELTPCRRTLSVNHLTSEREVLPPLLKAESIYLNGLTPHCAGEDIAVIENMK
In short: (§1)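 Murine channel cRNA (0.1–6 ng) injected into defolliculated stage V–VI X. laevis oocytes kept at 18°C in ND96 with antibiotics. TEVC 24–48 h later with constant ND96 perfusion; −80 mV hold, 500 ms ramp −140 to +50 mV. Ruthenium compounds were freshly dissolved in ND96. Block corrected for uninjected-oocyte basal current. ≥3 oocytes from ≥2 batches per point; IC50 from Hill fit, coefficient fixed −1.0.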

K2P2.1 I110D/N147D = target: T2, K2P2.1 I110D/N147D (Mus musculus, UniProt P97438, I125D/N162D); assay: TEVC recordings in Xenopus oocytes, K2P2.1 I110D/N147D; type: cell-based, Murine; conditions: I110D/N147D pair; T = 298K
T2 sequence (P97438 1-411 isoform P97438-2 I110D/N147D): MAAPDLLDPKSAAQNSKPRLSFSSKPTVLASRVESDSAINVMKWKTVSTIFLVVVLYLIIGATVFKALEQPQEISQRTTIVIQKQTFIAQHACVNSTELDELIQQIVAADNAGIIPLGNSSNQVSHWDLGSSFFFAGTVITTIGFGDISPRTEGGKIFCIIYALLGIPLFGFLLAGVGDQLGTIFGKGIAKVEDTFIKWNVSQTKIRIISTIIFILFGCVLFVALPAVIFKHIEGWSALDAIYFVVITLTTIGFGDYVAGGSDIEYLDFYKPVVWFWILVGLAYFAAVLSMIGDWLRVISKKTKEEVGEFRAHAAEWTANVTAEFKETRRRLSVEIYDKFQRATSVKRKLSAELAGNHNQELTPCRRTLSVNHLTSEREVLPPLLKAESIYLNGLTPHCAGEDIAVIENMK
In short: (§2)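 Coupling energy was computed as ΔΔGΩ = RT lnΩ, with R=1.987 cal mol−1 deg−1 and T=298 K. Inputs were RuR inhibition measurements by TEVC in X. laevis oocytes expressing murine mutant channels: −80 mV hold, 500 ms ramp −140 to +50 mV, ND96 perfusion. IC50s came from a Hill fit with coefficient −1.0, using ≥3 oocytes from ≥2 batches per point.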

K2P2.1 I110D/N147E = target: T3, K2P2.1 I110D/N147E (Mus musculus, UniProt P97438, I125D/N162E); assay: TEVC recordings in Xenopus oocytes, K2P2.1 I110D/N147E; type: cell-based, Murine; conditions: I110D/N147E pair; T = 298K
T3 sequence (P97438 1-411 isoform P97438-2 I110D/N147E): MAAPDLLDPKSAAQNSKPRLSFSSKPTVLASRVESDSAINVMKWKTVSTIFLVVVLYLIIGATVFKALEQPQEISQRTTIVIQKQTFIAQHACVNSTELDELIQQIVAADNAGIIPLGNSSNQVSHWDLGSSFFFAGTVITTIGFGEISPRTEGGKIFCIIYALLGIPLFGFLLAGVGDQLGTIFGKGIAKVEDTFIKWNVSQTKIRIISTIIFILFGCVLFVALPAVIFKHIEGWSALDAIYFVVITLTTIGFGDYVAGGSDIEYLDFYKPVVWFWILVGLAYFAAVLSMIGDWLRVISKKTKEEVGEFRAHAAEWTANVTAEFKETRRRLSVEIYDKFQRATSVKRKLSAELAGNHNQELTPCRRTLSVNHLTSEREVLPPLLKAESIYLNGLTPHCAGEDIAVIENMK
In short: as §2

K2P2.1 I110D = target: T4, K2P2.1 I110D (Mus musculus, UniProt P97438, I125D); assay: TEVC recordings in Xenopus oocytes, K2P2.1 I110D; type: cell-based, Murine
T4 sequence (P97438 1-411 isoform P97438-2 I110D): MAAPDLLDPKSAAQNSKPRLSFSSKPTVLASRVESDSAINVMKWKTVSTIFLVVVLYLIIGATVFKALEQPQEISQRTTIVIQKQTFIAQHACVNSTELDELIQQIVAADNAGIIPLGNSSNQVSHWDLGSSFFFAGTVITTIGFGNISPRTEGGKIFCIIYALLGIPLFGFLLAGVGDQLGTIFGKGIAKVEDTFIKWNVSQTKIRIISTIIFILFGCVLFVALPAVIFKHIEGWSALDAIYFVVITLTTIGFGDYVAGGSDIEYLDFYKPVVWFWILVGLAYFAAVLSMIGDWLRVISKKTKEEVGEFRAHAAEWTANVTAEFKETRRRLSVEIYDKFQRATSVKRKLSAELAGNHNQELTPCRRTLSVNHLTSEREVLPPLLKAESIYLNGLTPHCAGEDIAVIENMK

K2P2.1 (TREK-1) [1] = conditions: read-out: EC50 (ML335) activation, ref Lolicato et al., 2017; cited from earlier work
K2P2.1 (TREK-1) [2] = target: T5, K2P2.1 (TREK-1) (Mus musculus, UniProt P97438); assay: TEVC recordings in Xenopus oocytes, K2P2.1; type: cell-based, Murine; conditions: 100 μM Ru360 applied to K2P2.1 (TREK-1)
T5 sequence (P97438 1-411 isoform P97438-2): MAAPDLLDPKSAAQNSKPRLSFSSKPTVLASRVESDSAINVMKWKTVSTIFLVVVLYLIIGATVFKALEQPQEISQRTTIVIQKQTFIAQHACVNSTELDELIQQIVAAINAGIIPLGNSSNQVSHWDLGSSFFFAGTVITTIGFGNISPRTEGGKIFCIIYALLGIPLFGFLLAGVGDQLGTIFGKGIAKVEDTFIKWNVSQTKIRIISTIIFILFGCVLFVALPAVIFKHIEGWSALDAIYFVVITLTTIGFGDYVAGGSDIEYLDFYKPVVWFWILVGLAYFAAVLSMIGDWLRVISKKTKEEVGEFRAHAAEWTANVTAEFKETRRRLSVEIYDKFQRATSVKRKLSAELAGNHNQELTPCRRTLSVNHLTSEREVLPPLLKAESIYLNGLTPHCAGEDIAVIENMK
In short: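 Oocytes expressing murine wild-type channel were perfused with ND96 until current was stable, then with 100 μM Ru360 freshly prepared in ND96 and kept light-protected, until current stabilised again. Currents were elicited from a −80 mV hold by a 500 ms ramp −140 to +50 mV. Fractional block was corrected for basal current averaged from uninjected oocytes (n=14).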

K2P10.1 (TREK-2) = target: T6, K2P10.1 (TREK-2) (Mus musculus, UniProt Q8BUW1); assay: TEVC recordings in Xenopus oocytes, K2P10.1; type: cell-based, Murine
T6 sequence (Q8BUW1 1-535): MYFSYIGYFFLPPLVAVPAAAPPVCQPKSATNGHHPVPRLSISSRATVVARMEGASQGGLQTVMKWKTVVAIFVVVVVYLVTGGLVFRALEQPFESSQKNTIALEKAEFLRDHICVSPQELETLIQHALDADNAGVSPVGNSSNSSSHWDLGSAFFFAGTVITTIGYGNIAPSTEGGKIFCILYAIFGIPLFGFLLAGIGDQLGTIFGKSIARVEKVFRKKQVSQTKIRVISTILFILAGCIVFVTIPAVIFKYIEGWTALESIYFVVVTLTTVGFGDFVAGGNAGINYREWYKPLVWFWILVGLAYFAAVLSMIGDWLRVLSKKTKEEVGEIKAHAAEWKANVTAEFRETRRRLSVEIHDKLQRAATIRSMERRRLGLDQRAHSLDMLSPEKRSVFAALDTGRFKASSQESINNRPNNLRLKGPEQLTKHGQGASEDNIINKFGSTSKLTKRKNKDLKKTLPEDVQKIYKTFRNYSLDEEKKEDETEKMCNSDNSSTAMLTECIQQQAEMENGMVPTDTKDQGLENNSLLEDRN
In short: as §1

crystal structure = target: the molecule itself; assay: crystal structure

Molecule: N.N.N.N.N.N.N.N.N.N.N.N.N.N.[Cl-].[Cl-].[Cl-].[Cl-].[Cl-].[Cl-].[O-2].[O-2].[Ru+3].[Ru+3].[Ru+4] [RuR, Ruthenium Red]
- RuR inhibition fold weaker than that observed for K2P2.1 I110D (K2P2.1 I110E): ~ 50 fold
- ΔΔG coupling energy, double mutant cycle analysis of RuR binding (K2P2.1 I110D/N147D): -4.1 kcal/mol
- ΔΔG coupling energy, double mutant cycle analysis of RuR binding (K2P2.1 I110D/N147E): -0.3 kcal/mol

Molecule: CS(=O)(=O)Nc1ccc(C(=O)NCc2ccc(Cl)cc2Cl)cc1 [ML335]
- EC50 (K2P2.1 I110D; read-out: EC50 (ML335) activation, TEVC): 11.8 ± 2.3 µM
- EC50 (K2P2.1 (TREK-1) [1]): 14.3 ± 2.7 µM

Molecule: Ru360
- Effect on channel current (K2P2.1 (TREK-1) [2]): no effect
- Ru360 IC50 fold weaker than that for RuR (K2P2.1 I110D): > 10 fold
- Ru360 IC50 fold weaker than that for RuR (K2P10.1 (TREK-2)): > 10 fold

B1: K2P2.1 (TREK-1)CRYST I110D (domain or fragment, mouse, UniProt P97438-2 21-322, looked up)
chain: SFSSKPTVLASRVESDSAINVMKWKTVSTIFLVVVLYLIIGATVFKALEQPQEISQRTTIVIQREKFLRAHPCVSDQELDELIQQIVAADNAGIIPLGASSNQVSHWDLGSSFFFAGTVITTIGFGNISPRTEGGKIFCIIYALLGIPLFGFLLAGVGDQLGTIFGKGIAKVEDTFIKWNVSQTKIRIISTIIFILFGCVLFVALPAVIFKHIEGWSALDAIYFVVITLTTIGFGDYVAGGSDIEYLDFYKPVVWFWILVGLAYFAAVLSMIGDWLRVICKKTKEAVGEFRAHAAEWTANVT
- binding result (crystal structure): binds
